# Data published in ChEMBL document CHEMBL2029338, “Synthesis, biological evaluation, and molecular docking studies of benzyl, alkyl and glycosyl [2-(arylamino)-4,4-dimethyl-6-oxo-cyclohex-1-ene]carbodithioates, as potential immunomodulatory and immunosuppressive agents” (Bioorg Med Chem, 2012).
# Tests used:
# THP-1 [1] = assay: Antiinflammatory activity in PMA-stimulated human THP1 cells assessed as inhibition of LPS-induced IL-1beta production at 25 ug/mL after 18 hrs; assay type: functional; conditions: THP-1, 18 h
# In short: (§1)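 THP-1 cells plated at 2.5 × 10⁵ cells/mL and differentiated to macrophage-like cells with PMA (20 ng/mL final) for 24 h at 37 °C, 5% CO₂. Then stimulated with LPS (50 ng/mL final) and treated with test compounds. TNF-α was measured in supernatant at 4 h and IL-1β at 18 h by DuoSet ELISA.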
# 3T3-L1 = assay: Cytotoxicity against mouse 3T3L1 cells after 48 hrs by MTT assay; assay type: cell-based; conditions: 3T3-L1, 48 h
# In short: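 3T3-L1 mouse embryo fibroblasts in DMEM with 10% FBS. Plated at 6 × 10⁴ cells/mL for 24 h at 37 °C, 5% CO₂, then exposed to compounds (up to 20 µg/mL) in triplicate for 48 h. Viability by MTT 0.5 mg/mL for 4 h, DMSO solubilization, absorbance at 540 nm; mean ± SD of triplicates.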
# J774.2 [2] = assay: Antiinflammatory activity in lipopolysaccharide-induced mouse J774.2 cells assessed as inhibition of nitric oxide production at 25 ug/mL after 24 hrs by Griess method; assay type: functional; conditions: J774.2, 24 h
# In short: (§2)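 J774.2 mouse macrophages grown in DMEM with 10% FBS, seeded at 10⁶ cells/mL. NOS-2 induced with E. coli LPS; compounds at 25 µg/mL added right after LPS, 37 °C, 5% CO₂. Supernatant taken at 24 h and nitrite read by Griess reagent (sulfanilamide, then naphthylethylenediamine in 2.5% phosphoric acid), 10 min at 23 °C, A550. Quantified against a sodium nitrite standard curve; mean ± SD of duplicate readings.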
# CC-1 = assay: Cytotoxicity against Wistar rat CC1 cells after 48 hrs by MTT assay; assay type: cell-based; conditions: CC-1, 48 h
# In short: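 Plated at 6 × 10⁴ cells/mL for 24 h at 37 °C, 5% CO₂, then exposed to compounds (up to 20 µg/mL) in triplicate for 48 h. MTT 0.5 mg/mL for 4 h, formazan dissolved in DMSO, A540; mean ± SD of triplicates.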
# [3] = (§3) Antiinflammatory activity in human whole blood phagocytes assessed as inhibition of respiratory burst measuring ROS after 30 mins by luminol-enhanced chemiluminescence assay; assay type: functional, cell-based; conditions: 0.5 h
# In short: (§4)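 Luminol-enhanced chemiluminescence of whole blood phagocytes. Compounds at 1.0, 10 and 100 µg/mL in HBSS⁺⁺ (with Ca²⁺/Mg²⁺) were incubated with whole blood diluted 1:50 for 30 min at 37 °C. Luminol and serum-opsonized zymosan (S. cerevisiae) were then added. ROS kinetics were monitored by luminometer for 50 min in repeated scan mode, with positive, negative and blank controls.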
# THP-1 [4] = assay: Antiinflammatory activity in PMA-stimulated human THP1 cells assessed as inhibition of LPS-induced TNFalpha production at 25 ug/mL after 4 hrs; assay type: functional; conditions: THP-1, 4 h; in short: as §1
# PBMC [5] = assay: Immunosuppressive activity in human PBMC assessed as inhibition of PHA-induced cell proliferation after 72 hrs by [methyl-3H]thymidine incorporation assay; assay type: functional, cell-based
# In short: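 Human PBMCs from healthy donor venous blood, isolated by density separation and cultured in RPMI-1640 with 10% FBS. Stimulated with PHA in the presence of increasing compound concentrations for 72 h at 37 °C, 5% CO₂. [methyl-³H]thymidine 0.5 µCi/well added for a further 18 h, then harvested and counted by liquid scintillation. Expressed as % of stimulated control, mean ± SD of triplicates; IC50 derived.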
# PBMC [6] = assay: Immunosuppressive activity against human PBMC assessed as inhibition of PHA/PMA-induced IL2 production after 18 hrs by ELISA
# J774.2 [7] = assay: Antiinflammatory activity in lipopolysaccharide-induced mouse J774.2 cells assessed as inhibition of nitric oxide production after 24 hrs by Griess method; assay type: functional, cell-based; conditions: J774.2, 24 h; in short: as §2
# Homo sapiens = species on record: Homo sapiens; assay: as §3; assay type: functional, cell-based; in short: as §4
IC50 [3] [µg/mL],IC50 (J774.2 [7]) [µM],SMILES,inhibition at 25 µg/mL (THP-1 [1]) [%],IC50 (3T3-L1) [µg/mL],inhibition at 25 µg/mL (J774.2 [2]) [%],IC50 (CC-1) [µg/mL],inhibition at 25 µg/mL (THP-1 [4]) [%],IC50 (PBMC [5]) [µg/mL],IC50 (PBMC [6]) [µg/mL],inhibition (PBMC [5]),inhibition (PBMC [6]),inhibition (Homo sapiens)
5.94,,CC(=O)OC[C@H]1O[C@@H](SC(=S)C2=C(Nc3ccc(Cl)cc3Cl)CC(C)(C)CC2=O)[C@H](OC(C)=O)[C@@H](OC(C)=O)[C@H]1OC(C)=O,86,> 20,66.8,> 20,83.8,3.9,2.1,,,
> 100,,CCCCSC(=S)C1=C(Nc2ccc(Cl)cc2Cl)CC(C)(C)CC1=O,-22,,35.2,,-14.7,> 50,> 20,,,
> 100,,CCCCSC(=S)C1=C(Nc2ccc(Cl)cc2)CC(C)(C)CC1=O,-92.9,,23.6,,10.5,> 50,> 20,,,
> 100,,CC1(C)CC(=O)C(C(=S)SCCO)=C(Nc2ccc(Cl)cc2Cl)C1,16.5,,44.8,,-50.3,> 50,> 20,,,
> 100,,CC1(C)CC(=O)C(C(=S)SCc2ccccc2)=C(Nc2ccc(Cl)cc2)C1,13.1,,10.4,,-21,> 50,> 20,,,
> 100,49.1,CC1(C)CC(=O)C=C(Nc2ccc(Br)cc2)C1,-26.8,,62.7,,-31.4,> 50,> 20,,,
> 100,,CCCCCCCCCCCSC(=S)C1=C(Nc2ccc(Cl)cc2Cl)CC(C)(C)CC1=O,30.3,,39.7,,29.3,> 50,> 20,,,
> 100,,CC1(C)CC(=O)C=C(Nc2ccc(Cl)cc2Cl)C1,38.5,,42.1,,6.3,17.6,> 20,,,
> 100,,CC1(C)CC(=O)C(C(=S)SCCO)=C(Nc2ccc(Cl)cc2)C1,48.1,,43.3,,0,21,> 20,,,
> 100,,CC1(C)CC(=O)C(C(=S)SCc2ccccc2)=C(Nc2ccc(Cl)cc2Cl)C1,-119,,39.5,,-50.3,> 50,> 20,,,
> 100,7.7,CC(=O)OC[C@H]1O[C@@H](SC(=S)C2=C(Nc3ccc(Br)cc3)CC(C)(C)CC2=O)[C@H](OC(C)=O)[C@@H](OC(C)=O)[C@@H]1OC(C)=O,59.2,> 20,68.4,19.8,58.7,8.8,3.4,Dose-dependent effect,Dose-dependent effect,
> 100,,CC1(C)CC(=O)C(C(=S)SCCO)=C(Nc2ccc(Br)cc2)C1,5.5,,37,,-33.5,8.3,> 20,Dose-dependent effect,Dose-dependent effect,
> 100,,CCCCCCCCCCCSC(=S)C1=C(Nc2ccc(Br)cc2)CC(C)(C)CC1=O,-22.7,,32.1,,-58.7,> 50,> 20,,,
> 100,,CCCCCCCCCCCSC(=S)C1=C(Nc2ccc(Cl)cc2)CC(C)(C)CC1=O,-15.8,,16.5,,-56.6,> 50,> 20,,,
> 100,63.8,CC1(C)CC(=O)C=C(Nc2ccc(Cl)cc2)C1,17.2,,62.4,,-4.3,15,> 20,,,
90,44.3,CC(=O)OC[C@H]1O[C@@H](SC(=S)C2=C(Nc3ccc(Cl)cc3)CC(C)(C)CC2=O)[C@H](OC(C)=O)[C@@H](OC(C)=O)[C@@H]1OC(C)=O,46.8,> 20,77.3,> 20,83.8,9.9,3.5,Dose-dependent effect,Dose-dependent effect,
> 100,,CCCCSC(=S)C1=C(Nc2ccc(Br)cc2)CC(C)(C)CC1=O,,,18.9,,-31.4,> 50,> 20,,,
,36.4,CC(C)=NNC1=C2C(=S)NN=C2CC(C)(C)C1,,,,,,13.2,14.7,Dose-dependent effect,Dose-dependent effect,Dose-dependent effect
> 100,,CC1(C)CC(=O)C(C(=S)SCc2ccccc2)=C(Nc2ccc(Br)cc2)C1,-158,,38.5,,-50.3,> 50,> 20,,,
> 100,16.1,CC(=O)OC[C@H]1O[C@@H](SC(=S)C2=C(Nc3ccc(Cl)cc3Cl)CC(C)(C)CC2=O)[C@H](OC(C)=O)[C@@H](OC(C)=O)[C@@H]1OC(C)=O,,,57.2,,-48.2,15.8,> 20,,,
